Measurements pooled from the literature.
Each line is one published result; the experiments were not run side by side.
Target: Tyrosine-protein kinase Fyn (FYN, Homo sapiens, UniProt P06241)

C[C@@H]1CCN(c2nccc(-c3cnn4ncccc34)n2)C1
remaining binding (binding; 1 µM): 88%

FC(F)(F)Oc1cccc(-c2cnc3ccc(-c4ccncc4)nn23)c1
remaining binding (cell-free assay; competition with immobilised ligand; 5 µM): 51%

CN(C)CC#Cc1ccc(OCCCc2sc(N3CCc4cccc(C(=O)Nc5nc6ccccc6s5)c4C3)nc2C(=O)O)c(F)c1
remaining binding (cell-free assay; competition with immobilised ligand; 1 µM): 96%

COc1ccnn2ncc(-c3ccnc(N(C)C)n3)c12
remaining binding (binding; 1 µM): 100%

O=C(c1ccc(Nc2ncc(Cl)c(-c3cc4ccccc4s3)n2)cc1)N1CCC(N2CCCC2)CC1
remaining binding (binding; competition with immobilised ligand; 1 µM): 96%

CS(=O)(=O)NCC[C@H](NC(=O)c1cncc2c1cnn2-c1ccc(F)cc1)c1ccnc(S(C)(=O)=O)c1
remaining binding (cell-free assay; competition with immobilised ligand; 1 µM): 100%

CN(CCCC(F)(F)F)c1nccc(-c2cnn3ncccc23)n1
remaining binding (binding; 1 µM): 82%

c1cncc(-c2cccc(Nc3nccc(NC4CCCCC4)n3)c2)c1
remaining binding (binding; competition with immobilised ligand; 10 µM): 45%

C[C@@H](c1ccc(-n2cnc3c(N)ncnc32)cc1)N1CCc2nn(C)c(Cc3ccccc3)c2C1=O
remaining binding (binding; competition with immobilised ligand; 0.1 µM): 100%

CC(C)CC(=O)N1CCc2nc(-c3ccc(Br)cc3)nc(N(C)Cc3ccccc3)c2C1
remaining binding (cell-free assay; competition with immobilised ligand; 0.1 µM): 100%

O=C(c1ccc(Nc2nccc(-c3cc4ccccc4s3)n2)cc1)N1CCC(N2CCCC2)CC1
remaining binding (binding; competition with immobilised ligand; 1 µM): 85%

CC1CCCN1c1nccc(-c2cnn3ncccc23)n1 (stereo not drawn)
remaining binding (binding; 1 µM): 69%

COc1ncc2cc3ccccc3nc2c1C#N
remaining binding (cell-free assay; competition with immobilised ligand; 5 µM): 100%

CN(c1nccc(-c2cnn3ncccc23)n1)C1CC1
remaining binding (binding; 1 µM): 85%

C[C@@H]1CN(c2cc(-c3n[nH]c4ccc(OC5(C)CC5)cc34)ncn2)C[C@H](C)O1
remaining binding (cell-free assay; competition with immobilised ligand; 0.1 µM): 100%

CN(C)c1nccc(-c2cnc3ncccn23)n1
remaining binding (binding; 1 µM): 99%

COc1ccc2c(c1)O[C@H](c1ccc(OC)c(OC)c1)C[C@@H]2NC(=O)C1(c2ccc3c(c2)OC(F)(F)O3)CC1
remaining binding (cell-free assay; competition with immobilised ligand; 1 µM): 100%

COc1cnc(Nc2cccc(S(N)(=O)=O)c2)nc1N1CCN(c2ccccc2)C(=O)C1
remaining binding (binding; competition with immobilised ligand; 1 µM): 100%

O=C(NCC1CCOCC1)c1n[nH]cc1NC(=O)c1c(F)cccc1F
remaining binding (binding; competition with immobilised ligand; 1 µM): 100%

Cc1cnc(Nc2ccc(C(=O)N3CCC(N4CCCC4)CC3)cc2)nc1-c1cc2ccccc2s1
remaining binding (binding; competition with immobilised ligand; 1 µM): 78%

O=C(NCc1ncc(C(F)(F)F)cc1Cl)c1ccc2c(c1)C1(CCS(=O)(=O)CC1)[C@H](C1CC1)N2S(=O)(=O)c1ccc(F)cc1
remaining binding (cell-free assay; competition with immobilised ligand; 1 µM): 100%
